Published values collected from several papers.
Lines come from different studies, so protocols differ.
Organism: Staphylococcus aureus
Read-out: microbial killing

O=C(O)CN1C(=O)/C(=C/c2ccc(-c3ccc(N(c4ccccc4)c4ccccc4)cc3)cc2)NC1=S — MBC (broth dilution; ATCC25923): 3.9 µg/mL
CCn1cc(C(=O)O)c(=O)c2cc(F)c(N3CCNCC3)cc21 — MBC (broth dilution; ATCC6538): 2 µM
O=C(O)c1cn(C2CC2)c2cc(N3CCNCC3)c(F)cc2c1=O — MBC (broth dilution): 0.5 µg/mL
CCCCCC(=O)Oc1c(C)c(O)c(C(=O)/C=C/c2ccccc2)c(OC)c1C — MBC (broth dilution; ATCC25923): > 5000 µg/mL
O=C1NC(=S)N/C1=C\c1ccc(-c2ccc(N(c3ccccc3)c3ccccc3)cc2)c2ccccc12 — MBC (broth dilution; ATCC25923): > 1000 µg/mL
COc1c(C)c(OC(=O)c2ccccc2)c(C)c(O)c1C(=O)/C=C/c1ccccc1 — MBC (broth dilution; ATCC25923): > 5000 µg/mL
N#CC(=Cc1cn(-c2ccccc2)nc1-c1ccccc1)C1=NC(=O)CS1 — MBC (broth dilution): 0.25 µg/mL
COc1c(C)c(OC)c(C(=O)/C=C/c2ccccc2)c(OC)c1C — MBC (broth dilution; ATCC25923): > 5000 µg/mL
O=C(O)CN1C(=O)/C(=C/c2c3ccccc3c(-c3ccc(N(c4ccccc4)c4ccccc4)cc3)c3ccccc23)SC1=S — MBC (broth dilution; ATCC43300): > 1000 µg/mL
CC(=O)NC[C@H]1CN(c2ccc(N3CCOCC3)c(F)c2)C(=O)O1 — MBC (broth dilution; MRSA NRS119; drug-resistant strain): 64 µM
COc1c(C)c(OC(C)=O)c(C)c(OC(C)=O)c1C(=O)/C=C/c1ccccc1 — MBC (broth dilution; ATCC25923): > 5000 µg/mL
O=C1NC(=S)N/C1=C\c1c2ccccc2c(-c2ccc(N(c3ccccc3)c3ccccc3)cc2)c2ccccc12 — MBC (broth dilution; ATCC25923): > 1000 µg/mL
CC1CCN(CCCN2/C(=C/c3cc[n+](C)c4ccccc34)Sc3ccccc32)CC1.[I-] — MBC (ATCC29213): 16 µg/mL
COc1c(C)c(OC(=O)c2ccc(C)cc2)c(C)c(O)c1C(=O)/C=C/c1ccccc1 — MBC (broth dilution; ATCC25923): > 5000 µg/mL
O=C1NC(=S)N/C1=C\c1ccc(-c2ccc(N(c3ccccc3)c3ccccc3)cc2)cc1 — MBC (broth dilution; ATCC6538): > 1000 µg/mL
COc1cc(NC(C)CCCNC(=O)c2ccncc2C(=O)NCCCC(C)Nc2cc(OC)cc3ccc(C(C)(C)C)nc23)c2nc(C(C)(C)C)ccc2c1.Cl (stereo not shown) — MBC (ATCC43300 MRSA; drug-resistant strain): 10 to 20 µg/mL
